Assay results reported in ChEMBL document CHEMBL5653631, “A Potent and Selective ULK1 Inhibitor Suppresses Autophagy and Sensitizes Cancer Cells to Nutrient Stress” (iScience, 2018).
One block for each molecule: values may come before it.

Legend:
[1] = target: Eukaryotic translation initiation factor 2-alpha kinase 1 (Homo sapiens) (UniProt Q9BQI3); test: Inhibition of human recombinant HRI at 500 nM related to control ULK1
[2] = target: T1, Serine/threonine-protein kinase STK11 (Homo sapiens) (UniProt Q15831); test: Inhibition of human recombinant LKB1 at 40 nM in presence of ATP by radiometric assay relative to control
T1 sequence (whole entry): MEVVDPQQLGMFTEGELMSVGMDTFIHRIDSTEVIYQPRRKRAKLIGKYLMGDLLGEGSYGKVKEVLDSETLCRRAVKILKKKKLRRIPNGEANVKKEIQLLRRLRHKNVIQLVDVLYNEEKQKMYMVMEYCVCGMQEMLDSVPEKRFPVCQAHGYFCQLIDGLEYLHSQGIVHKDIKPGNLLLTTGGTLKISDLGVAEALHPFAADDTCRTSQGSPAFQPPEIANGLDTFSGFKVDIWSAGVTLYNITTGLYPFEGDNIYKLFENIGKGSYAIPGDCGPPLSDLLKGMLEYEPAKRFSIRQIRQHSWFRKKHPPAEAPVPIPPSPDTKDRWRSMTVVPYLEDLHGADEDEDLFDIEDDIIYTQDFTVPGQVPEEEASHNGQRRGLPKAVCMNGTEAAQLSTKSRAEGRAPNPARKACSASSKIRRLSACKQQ

[3] = target: Ribosomal protein S6 kinase alpha-1 (Homo sapiens) (UniProt Q15418); test: Inhibition of human recombinant RSK1 at 40 nM in presence of ATP by radiometric assay relative to control
Ribosomal protein S6 kinase alpha-1 (Homo sapiens), sequence (Q15418 whole entry, the tested form may be a part): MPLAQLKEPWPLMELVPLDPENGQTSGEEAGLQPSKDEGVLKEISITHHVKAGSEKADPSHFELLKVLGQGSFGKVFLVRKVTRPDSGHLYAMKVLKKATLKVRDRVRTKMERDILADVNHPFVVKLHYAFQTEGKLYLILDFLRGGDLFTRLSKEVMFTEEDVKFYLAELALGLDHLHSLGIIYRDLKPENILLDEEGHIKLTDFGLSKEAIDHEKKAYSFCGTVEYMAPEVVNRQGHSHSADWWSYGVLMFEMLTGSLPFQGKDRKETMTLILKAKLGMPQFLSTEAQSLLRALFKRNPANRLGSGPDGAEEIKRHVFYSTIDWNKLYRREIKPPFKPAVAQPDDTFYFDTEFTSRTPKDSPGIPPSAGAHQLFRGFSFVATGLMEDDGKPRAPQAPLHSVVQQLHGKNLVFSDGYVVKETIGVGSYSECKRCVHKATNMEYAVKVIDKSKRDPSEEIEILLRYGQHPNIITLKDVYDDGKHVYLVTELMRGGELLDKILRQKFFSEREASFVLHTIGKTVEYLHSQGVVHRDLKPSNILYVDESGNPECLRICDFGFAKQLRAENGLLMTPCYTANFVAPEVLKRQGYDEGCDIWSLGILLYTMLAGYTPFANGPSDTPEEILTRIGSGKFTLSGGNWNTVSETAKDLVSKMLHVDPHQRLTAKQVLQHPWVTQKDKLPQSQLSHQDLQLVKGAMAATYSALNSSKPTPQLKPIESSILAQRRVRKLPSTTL

[4] = target: Epithelial discoidin domain-containing receptor 1 (Homo sapiens) (UniProt Q08345); test: Inhibition of human recombinant DDR1 at 40 nM related to control ULK1
[5] = target: T2, Activin receptor type-1B (Homo sapiens) (UniProt P36896); test: Inhibition of human recombinant ALK4 at 40 nM related to control ULK1
T2 sequence (whole entry): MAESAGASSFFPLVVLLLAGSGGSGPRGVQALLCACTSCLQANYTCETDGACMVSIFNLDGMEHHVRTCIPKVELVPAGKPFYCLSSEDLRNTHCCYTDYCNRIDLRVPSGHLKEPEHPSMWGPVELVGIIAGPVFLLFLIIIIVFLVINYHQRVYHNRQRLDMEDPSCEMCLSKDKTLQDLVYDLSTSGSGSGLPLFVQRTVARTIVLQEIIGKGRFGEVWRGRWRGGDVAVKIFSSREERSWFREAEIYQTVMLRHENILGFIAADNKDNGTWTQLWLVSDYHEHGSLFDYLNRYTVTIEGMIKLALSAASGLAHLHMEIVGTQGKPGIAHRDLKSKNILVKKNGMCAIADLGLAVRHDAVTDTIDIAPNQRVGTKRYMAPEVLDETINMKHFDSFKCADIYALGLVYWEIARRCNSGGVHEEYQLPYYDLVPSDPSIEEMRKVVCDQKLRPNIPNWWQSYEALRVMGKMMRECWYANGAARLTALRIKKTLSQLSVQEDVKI
Outline: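 Radiometric activity assays in a panel of 327 human recombinant kinases, each run in duplicate at one inhibitor concentration. Activity remaining is expressed as percent of vehicle control, and percent inhibition is calculated as 100% minus percent activity remaining.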

[6] = target: T3, Serine/threonine-protein kinase haspin (Homo sapiens) (UniProt Q8TF76); test: Inhibition of human recombinant Haspin at 40 nM related to control ULK1
T3 sequence (whole entry): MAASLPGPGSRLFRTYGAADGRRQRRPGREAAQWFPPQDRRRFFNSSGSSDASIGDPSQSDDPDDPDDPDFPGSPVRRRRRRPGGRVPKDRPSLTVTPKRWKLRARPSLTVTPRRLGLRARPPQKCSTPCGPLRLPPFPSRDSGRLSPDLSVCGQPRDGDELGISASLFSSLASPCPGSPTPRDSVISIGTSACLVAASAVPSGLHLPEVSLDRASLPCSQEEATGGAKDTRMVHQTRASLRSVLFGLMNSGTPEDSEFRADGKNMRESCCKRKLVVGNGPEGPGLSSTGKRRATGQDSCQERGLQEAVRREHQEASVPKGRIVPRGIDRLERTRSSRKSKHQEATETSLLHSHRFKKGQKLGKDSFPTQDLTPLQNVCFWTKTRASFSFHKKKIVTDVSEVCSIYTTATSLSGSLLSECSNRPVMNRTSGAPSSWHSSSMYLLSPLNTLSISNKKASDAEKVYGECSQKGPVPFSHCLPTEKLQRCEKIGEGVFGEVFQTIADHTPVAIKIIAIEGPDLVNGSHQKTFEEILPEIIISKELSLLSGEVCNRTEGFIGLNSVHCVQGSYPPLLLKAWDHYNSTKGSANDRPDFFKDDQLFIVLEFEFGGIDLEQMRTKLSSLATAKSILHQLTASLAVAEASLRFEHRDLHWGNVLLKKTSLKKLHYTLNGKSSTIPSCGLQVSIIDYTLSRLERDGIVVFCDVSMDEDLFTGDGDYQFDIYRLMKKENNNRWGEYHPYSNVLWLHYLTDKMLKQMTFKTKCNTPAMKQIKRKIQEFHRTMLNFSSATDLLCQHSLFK

[7] = target: Ribosomal protein S6 kinase alpha-5 (Homo sapiens) (UniProt O75582); test: Inhibition of human recombinant MSK1 at 15 nM in presence of ATP by radiometric assay relative to control
Ribosomal protein S6 kinase alpha-5 (Homo sapiens), sequence (O75582 whole entry, looked up): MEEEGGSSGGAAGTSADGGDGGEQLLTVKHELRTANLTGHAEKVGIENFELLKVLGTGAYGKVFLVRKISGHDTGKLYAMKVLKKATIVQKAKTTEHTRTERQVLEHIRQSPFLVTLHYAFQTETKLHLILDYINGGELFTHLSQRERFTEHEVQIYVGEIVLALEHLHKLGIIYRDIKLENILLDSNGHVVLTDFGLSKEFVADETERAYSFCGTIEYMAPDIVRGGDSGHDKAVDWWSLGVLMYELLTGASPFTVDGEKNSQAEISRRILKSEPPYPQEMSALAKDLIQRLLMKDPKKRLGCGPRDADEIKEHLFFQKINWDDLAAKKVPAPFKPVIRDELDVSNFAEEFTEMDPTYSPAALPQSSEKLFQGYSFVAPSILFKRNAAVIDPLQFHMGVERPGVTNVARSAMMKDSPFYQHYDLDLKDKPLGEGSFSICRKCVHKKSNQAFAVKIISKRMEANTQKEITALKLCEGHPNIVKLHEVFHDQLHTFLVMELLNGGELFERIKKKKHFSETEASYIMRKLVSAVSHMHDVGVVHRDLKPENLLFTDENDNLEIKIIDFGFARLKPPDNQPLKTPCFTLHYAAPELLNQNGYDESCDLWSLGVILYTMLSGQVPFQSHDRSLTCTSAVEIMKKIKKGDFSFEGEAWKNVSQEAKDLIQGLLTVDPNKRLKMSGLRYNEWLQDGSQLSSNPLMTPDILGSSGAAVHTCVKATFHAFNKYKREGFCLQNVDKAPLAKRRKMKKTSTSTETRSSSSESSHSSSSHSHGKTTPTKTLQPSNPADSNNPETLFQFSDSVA

[8] = target: Glycogen synthase kinase-3 alpha (Homo sapiens) (UniProt P49840); test: Inhibition of human recombinant GSK3A at 15 nM related to control ULK1
Glycogen synthase kinase-3 alpha (Homo sapiens), sequence (P49840 2-483 limits assumed): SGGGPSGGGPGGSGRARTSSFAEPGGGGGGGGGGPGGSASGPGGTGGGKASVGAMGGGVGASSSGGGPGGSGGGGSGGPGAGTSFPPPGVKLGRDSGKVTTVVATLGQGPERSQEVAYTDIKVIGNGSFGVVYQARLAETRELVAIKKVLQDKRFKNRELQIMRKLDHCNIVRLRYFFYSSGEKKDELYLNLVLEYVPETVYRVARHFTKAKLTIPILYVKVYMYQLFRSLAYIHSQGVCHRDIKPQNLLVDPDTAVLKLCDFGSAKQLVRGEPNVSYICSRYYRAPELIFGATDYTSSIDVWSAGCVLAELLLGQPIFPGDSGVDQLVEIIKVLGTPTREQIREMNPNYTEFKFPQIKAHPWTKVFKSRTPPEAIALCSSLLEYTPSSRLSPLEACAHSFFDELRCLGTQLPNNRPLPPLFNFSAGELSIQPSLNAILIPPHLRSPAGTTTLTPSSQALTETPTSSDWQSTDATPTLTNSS

[9] = target: Fibroblast growth factor receptor 4 (Homo sapiens) (UniProt P22455); test: Inhibition of human recombinant FGFR4 at 15 nM in presence of ATP by radiometric assay relative to control
[10] = target: RAF proto-oncogene serine/threonine-protein kinase (Homo sapiens) (UniProt P04049); test: Inhibition of human recombinant RAF1 at 15 nM related to control ULK1
RAF proto-oncogene serine/threonine-protein kinase (Homo sapiens), sequence (P04049 whole entry): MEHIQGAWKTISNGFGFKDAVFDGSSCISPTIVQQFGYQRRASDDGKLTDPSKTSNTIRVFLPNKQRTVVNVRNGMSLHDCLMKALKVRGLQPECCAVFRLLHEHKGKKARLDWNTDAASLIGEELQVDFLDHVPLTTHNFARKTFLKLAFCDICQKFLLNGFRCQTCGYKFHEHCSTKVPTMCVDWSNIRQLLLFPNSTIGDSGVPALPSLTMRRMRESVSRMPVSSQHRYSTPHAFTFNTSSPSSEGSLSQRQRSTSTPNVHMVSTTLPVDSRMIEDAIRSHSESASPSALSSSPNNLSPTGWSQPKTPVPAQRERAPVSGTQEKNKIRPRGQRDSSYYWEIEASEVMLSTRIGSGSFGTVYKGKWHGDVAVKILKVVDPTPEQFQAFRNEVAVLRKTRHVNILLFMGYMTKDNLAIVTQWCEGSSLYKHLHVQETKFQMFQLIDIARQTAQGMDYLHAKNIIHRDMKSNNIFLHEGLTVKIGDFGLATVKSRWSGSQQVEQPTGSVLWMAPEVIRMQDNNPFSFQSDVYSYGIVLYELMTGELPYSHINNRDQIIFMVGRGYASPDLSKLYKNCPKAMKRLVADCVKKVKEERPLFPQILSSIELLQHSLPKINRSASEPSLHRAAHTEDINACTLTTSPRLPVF

[11] = target: Fibroblast growth factor receptor 3 (Homo sapiens) (UniProt P22607); test: Inhibition of human recombinant FGFR3 at 15 nM related to control ULK1
Fibroblast growth factor receptor 3 (Homo sapiens), sequence (P22607 23-806 limits assumed): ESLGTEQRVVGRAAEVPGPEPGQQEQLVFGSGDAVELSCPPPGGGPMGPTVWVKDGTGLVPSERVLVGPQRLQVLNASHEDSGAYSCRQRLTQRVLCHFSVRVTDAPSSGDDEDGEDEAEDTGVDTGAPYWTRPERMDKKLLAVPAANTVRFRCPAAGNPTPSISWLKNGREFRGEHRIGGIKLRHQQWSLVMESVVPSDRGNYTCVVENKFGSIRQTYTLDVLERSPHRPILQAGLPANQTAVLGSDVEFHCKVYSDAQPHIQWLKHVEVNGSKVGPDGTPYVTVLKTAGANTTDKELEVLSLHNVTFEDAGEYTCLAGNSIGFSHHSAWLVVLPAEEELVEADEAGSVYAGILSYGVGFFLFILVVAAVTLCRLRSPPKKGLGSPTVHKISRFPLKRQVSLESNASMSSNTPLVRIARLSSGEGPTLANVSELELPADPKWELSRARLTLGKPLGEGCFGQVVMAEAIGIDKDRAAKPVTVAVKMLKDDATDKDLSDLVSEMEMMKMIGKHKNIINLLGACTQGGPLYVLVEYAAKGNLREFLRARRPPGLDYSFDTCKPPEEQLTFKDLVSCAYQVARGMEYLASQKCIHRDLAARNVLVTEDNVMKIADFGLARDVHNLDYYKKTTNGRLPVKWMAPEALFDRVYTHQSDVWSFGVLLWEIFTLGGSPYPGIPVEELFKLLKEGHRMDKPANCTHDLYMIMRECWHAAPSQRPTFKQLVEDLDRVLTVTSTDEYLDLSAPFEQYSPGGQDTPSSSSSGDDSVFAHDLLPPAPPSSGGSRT

[12] = target: Serine/threonine-protein kinase MARK1 (Homo sapiens) (UniProt Q9P0L2); test: Inhibition of human recombinant MARK1 at 15 nM related to control ULK1
Serine/threonine-protein kinase MARK1 (Homo sapiens), sequence (Q9P0L2 whole entry, looked up): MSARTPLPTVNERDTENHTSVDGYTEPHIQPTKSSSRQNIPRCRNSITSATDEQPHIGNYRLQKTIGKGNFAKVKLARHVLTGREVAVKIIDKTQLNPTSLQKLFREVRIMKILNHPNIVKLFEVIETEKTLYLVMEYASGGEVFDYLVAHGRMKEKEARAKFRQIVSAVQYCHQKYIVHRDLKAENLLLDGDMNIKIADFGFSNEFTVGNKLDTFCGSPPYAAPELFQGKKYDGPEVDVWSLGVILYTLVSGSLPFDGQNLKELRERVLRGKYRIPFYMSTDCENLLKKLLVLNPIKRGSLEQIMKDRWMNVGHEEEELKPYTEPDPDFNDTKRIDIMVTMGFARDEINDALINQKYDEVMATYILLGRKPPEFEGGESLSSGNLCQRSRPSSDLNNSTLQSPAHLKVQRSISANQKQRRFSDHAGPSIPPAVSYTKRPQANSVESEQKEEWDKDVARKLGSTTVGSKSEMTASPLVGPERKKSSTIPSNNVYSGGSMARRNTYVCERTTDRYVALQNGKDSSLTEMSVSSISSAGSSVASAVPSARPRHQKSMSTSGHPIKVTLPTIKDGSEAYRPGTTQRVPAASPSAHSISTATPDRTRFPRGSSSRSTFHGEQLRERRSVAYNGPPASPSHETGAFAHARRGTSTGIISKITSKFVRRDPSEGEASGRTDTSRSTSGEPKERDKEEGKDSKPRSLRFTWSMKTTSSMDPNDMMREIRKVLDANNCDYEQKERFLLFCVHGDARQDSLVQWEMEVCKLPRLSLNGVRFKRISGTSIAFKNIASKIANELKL

[13] = target: Serine-protein kinase ATM (Homo sapiens) (UniProt Q13315); test: Inhibition of human recombinant ATM at 15 nM related to control ULK1
Outline: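 Panel of 327 recombinant human kinases, each assayed in vitro by radiometric activity assay in duplicate at a single inhibitor concentration per compound, chosen with reference to its ULK1 inhibition. Activity remaining was expressed as percent of vehicle control, and percent inhibition was calculated as 100 minus percent activity remaining.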

Eukaryotic translation initiation factor 2-alpha kinase 1 (Homo sapiens), sequence (Q9BQI3 whole entry): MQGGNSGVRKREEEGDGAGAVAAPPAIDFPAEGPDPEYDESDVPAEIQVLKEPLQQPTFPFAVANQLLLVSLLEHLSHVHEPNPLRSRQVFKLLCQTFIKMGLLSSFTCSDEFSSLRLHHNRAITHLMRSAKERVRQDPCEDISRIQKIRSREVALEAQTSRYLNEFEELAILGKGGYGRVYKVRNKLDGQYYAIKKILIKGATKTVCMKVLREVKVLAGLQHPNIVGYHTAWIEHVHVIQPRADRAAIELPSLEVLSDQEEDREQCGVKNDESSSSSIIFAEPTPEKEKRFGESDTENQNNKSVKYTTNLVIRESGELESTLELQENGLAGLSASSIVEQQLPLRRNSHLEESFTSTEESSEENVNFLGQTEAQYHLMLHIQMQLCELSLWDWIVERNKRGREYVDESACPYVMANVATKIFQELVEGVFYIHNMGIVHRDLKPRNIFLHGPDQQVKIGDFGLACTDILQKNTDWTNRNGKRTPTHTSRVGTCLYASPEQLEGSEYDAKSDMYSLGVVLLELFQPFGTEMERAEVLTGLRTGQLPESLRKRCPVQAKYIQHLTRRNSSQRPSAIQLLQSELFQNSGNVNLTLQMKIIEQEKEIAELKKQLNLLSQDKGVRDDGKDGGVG

- fold change (FC) [1]: 0
Compound: CNC(=O)c1ccccc1Oc1nc(Nc2cc(OC)c(OC)c(OC)c2)ncc1Br

- inhibition [2]: 13%
- inhibition [3]: 8%
- fold change (FC) [4]: 0.25
- fold change (FC) [5]: 0
- fold change (FC) [6]: 0.01
Compound: O=C(N[C@@H](C1CC1)C(F)(F)F)c1cc(-c2cnn3cc(-c4ccc(F)cc4)cnc23)cs1

- inhibition [7]: 2%
- fold change (FC) [8]: 0
- inhibition [9]: 0%
- fold change (FC) [10]: 0.09
- fold change (FC) [11]: 0
- fold change (FC) [12]: 0.61
- fold change (FC) [13]: 0.07
Compound: CC(C)[C@H](NC(=O)c1cc(-c2cnn3cc(-c4ccc(OCCN5CCCCC5)cc4)cnc23)cs1)C(F)(F)F
